Measurements from ChEMBL document CHEMBL3632612, “Discovery of WQ-3810: Design, synthesis, and evaluation of 7-(3-alkylaminoazetidin-1-yl)fluoro-quinolones as orally active antibacterial agents” (Eur J Med Chem, 2015).
≈ marks a conversion by molar mass, not a printed value.

Tests used:
[1] = test system: Acinetobacter calcoaceticus; assay: Antibacterial activity against Acinetobacter calcoaceticus Ac-54 assessed as growth inhibition at 128 to 0.002 mg/L incubated for 18 hrs at 37 degC by agar dilution method; format: functional; conditions: Ac-54, 18 h
Method in brief: (§1)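 Agar dilution on Mueller Hinton agar per Japanese Society of Chemotherapy standard method; about 10⁴ cfu inoculated onto plates holding two-fold dilution series; incubation 37°C, 18 h; MIC read as growth endpoint.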

[2] = test system: Escherichia coli; assay: Antibacterial activity against Escherichia coli 177 assessed as growth inhibition at 128 to 0.002 mg/L incubated for 18 hrs at 37 degC by agar dilution method; format: functional; conditions: Escherichia coli, 177, 18 h; method in brief: as §1
[3] = test system: Providencia rettgeri; assay: Antibacterial activity against Providencia rettgeri W1008 assessed as growth inhibition at 128 to 0.002 mg/L incubated for 18 hrs at 37 degC by agar dilution method; format: functional; conditions: W1008, 18 h; method in brief: as §1
[4] = test system: Enterobacter cloacae; assay: Antibacterial activity against Enterobacter cloacae IFO13535 assessed as growth inhibition at 128 to 0.002 mg/L incubated for 18 hrs at 37 degC by agar dilution method; format: functional; conditions: IFO13535, 18 h; method in brief: as §1
[5] = Solubility of the compound in JP2 solution at pH 6.8 after 24 hrs at 25 degC by HPLC; format: physicochemical
Method in brief: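 Excess solid shaken in JP2 (50 mM potassium dihydrogenphosphate, pH 6.8) at 25°C for 24 h to equilibrium, filtered 0.45 µm; filtrate concentration by reversed-phase UPLC, UV 290 nm; mean ± S.D., n=3.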

[6] = test system: Escherichia coli; assay: Antibacterial activity against Escherichia coli KC-14 assessed as growth inhibition at 128 to 0.002 mg/L incubated for 18 hrs at 37 degC by agar dilution method; format: functional; conditions: KC-14, 18 h; method in brief: as §1
[7] = test system: Pseudomonas aeruginosa; assay: Antibacterial activity against Pseudomonas aeruginosa IFO3445 assessed as growth inhibition at 128 to 0.002 mg/L incubated for 18 hrs at 37 degC by agar dilution method; format: functional; conditions: IFO3445, 18 h; method in brief: as §1
[8] = test system: Pseudomonas aeruginosa; assay: Antibacterial activity against Pseudomonas aeruginosa 15846 assessed as growth inhibition at 128 to 0.002 mg/L incubated for 18 hrs at 37 degC by agar dilution method; format: functional; conditions: Pseudomonas aeruginosa, 15846, 18 h; method in brief: as §1
[9] = test system: Escherichia coli; assay: Antibacterial activity against Escherichia coli NIHJ assessed as growth inhibition at 128 to 0.002 mg/L incubated for 18 hrs at 37 degC by agar dilution method; format: functional; method in brief: as §1
[10] = test system: Klebsiella pneumoniae; assay: Antibacterial activity against Klebsiella pneumoniae KC-1 assessed as growth inhibition at 128 to 0.002 mg/L incubated for 18 hrs at 37 degC by agar dilution method; format: functional; conditions: KC-1, 18 h; method in brief: as §1
[11] = test system: Morganella morganii; assay: Antibacterial activity against Morganella morganii W1026 assessed as growth inhibition at 128 to 0.002 mg/L incubated for 18 hrs at 37 degC by agar dilution method; format: functional; conditions: W1026, 18 h; method in brief: as §1
[12] = test system: Proteus mirabilis; assay: Antibacterial activity against Proteus mirabilis IFO3849 assessed as growth inhibition at 128 to 0.002 mg/L incubated for 18 hrs at 37 degC by agar dilution method; format: functional; conditions: IFO3849, 18 h; method in brief: as §1
[13] = test system: Serratia marcescens; assay: Antibacterial activity against Serratia marcescens T-55 assessed as growth inhibition at 128 to 0.002 mg/L incubated for 18 hrs at 37 degC by agar dilution method; format: functional; conditions: T-55, 18 h; method in brief: as §1
[14] = test system: Klebsiella pneumoniae; assay: Antibacterial activity against Klebsiella pneumoniae DT-S assessed as growth inhibition at 128 to 0.002 mg/L incubated for 18 hrs at 37 degC by agar dilution method; format: functional; method in brief: as §1
[15] = Oral drug absorption in Sprague-Dawley rat at 10 mg/kg, po after 24 hrs by HPLC; format: ADME, organism-based; conditions: in vivo
Method in brief: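 Absorption rate computed as total urinary plus biliary excretion (% of dose, summed means) after oral dosing divided by total after iv dosing; excretion measured in fasted male Sprague-Dawley rats by HPLC over 24 h, bile glucuronides alkaline-hydrolysed.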

[16] = Drug excretion in Sprague-Dawley rat at 10 mg/kg, po after 24 hrs by HPLC; format: ADME, organism-based; conditions: in vivo, read-out: Drug excretion
Method in brief: (§2)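 Six-week male Sprague-Dawley rats, fasted overnight; oral dose suspended in 0.5% methylcellulose, iv dose dissolved in 0.04 N NaOH. Urine from intact rats in metabolic cages, bile from bile duct-cannulated rats, 0–24 h. Bile alkaline-hydrolysed (1 N NaOH, 37°C, 1 h) to convert glucuronides; HPLC with UV 290 nm and internal standard; % of dose; mean ± S.D., three rats.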

[17] = test system: Proteus vulgaris; assay: Antibacterial activity against Proteus vulgaris IFO3167 assessed as growth inhibition at 128 to 0.002 mg/L incubated for 18 hrs at 37 degC by agar dilution method; format: functional; conditions: IFO3167, 18 h; method in brief: as §1
[18] = test system: Serratia marcescens; assay: Antibacterial activity against Serratia marcescens IFO3736 assessed as growth inhibition at 128 to 0.002 mg/L incubated for 18 hrs at 37 degC by agar dilution method; format: functional; conditions: IFO3736, 18 h; method in brief: as §1
[19] = test system: Pseudomonas aeruginosa; assay: Antibacterial activity against Pseudomonas aeruginosa E-2 assessed as growth inhibition at 128 to 0.002 mg/L incubated for 18 hrs at 37 degC by agar dilution method; format: functional; conditions: E-2, 18 h; method in brief: as §1
[20] = test system: Salmonella typhimurium; assay: Antibacterial activity against Salmonella typhimurium IFO13245 assessed as growth inhibition at 128 to 0.002 mg/L incubated for 18 hrs at 37 degC by agar dilution method; format: functional, Salmonella enterica subsp. enterica serovar Typhimurium; conditions: Salmonella enterica, IFO13245, 18 h; method in brief: as §1
[21] = biological target: DNA gyrase (Escherichia coli, UniProt P0AES4+P0AES6); assay: Inhibition of Escherichia coli DNA gyrase preincubated for 5 mins at 37 degC before addition of relaxed pBR322 as substrate by supercoiling assay; format: protein-complex assay
[22] = Passive permeability of the compound after 5 hrs at 25 degC by PAMPA assay; format: physicochemical; conditions: read-out: Peff
Method in brief: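 PAMPA: 10 µM compound in PBS with 5% MeOH in donor, PBS acceptor; 25°C, 5 h; both sides quantified by HPLC; Peff derived from donor/acceptor concentrations, volumes, 0.3 cm² filter area and 18,000 s; mean ± S.D., n=3.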

[23] = Drug excretion in Sprague-Dawley rat urine at 10 mg/kg, po after 24 hrs by HPLC; format: ADME, organism-based; conditions: read-out: Drug excretion; method in brief: as §2
[24] = test system: Citrobacter freundii; assay: Antibacterial activity against Citrobacter freundii IFO1268 assessed as growth inhibition at 128 to 0.002 mg/L incubated for 18 hrs at 37 degC by agar dilution method; format: functional; conditions: IFO1268, 18 h; method in brief: as §1
[25] = Drug excretion in Sprague-Dawley rat bile assessed as unmetabolized form at 10 mg/kg, po after 24 hrs by HPLC; format: ADME, organism-based; conditions: read-out: Drug excretion; method in brief: as §2
[26] = Drug excretion in Sprague-Dawley rat bile assessed as unmetabolized form at 5 mg/kg, iv after 24 hrs by HPLC; format: ADME, organism-based; conditions: read-out: Drug excretion; method in brief: as §2
[27] = Drug excretion in Sprague-Dawley rat assessed as unmetabolized form at 5 mg/kg, iv after 24 hrs by HPLC; format: ADME, organism-based; conditions: in vivo, read-out: Drug excretion; method in brief: as §2
[28] = Drug excretion in Sprague-Dawley rat urine at 5 mg/kg, iv after 24 hrs by HPLC; format: ADME, organism-based; conditions: read-out: Drug excretion; method in brief: as §2

MIC [1] [µg/mL] | MIC [2] [µg/mL] | MIC [3] [µg/mL] | MIC [4] [µg/mL] | solubility at 24 h [5] [µg/mL] | MIC [6] [µg/mL] | MIC [7] [µg/mL] | MIC [8] [µg/mL] | MIC [9] [µg/mL] | MIC [10] [µg/mL] | MIC [11] [µg/mL] | MIC [12] [µg/mL] | MIC [13] [µg/mL] | MIC [14] [µg/mL] | MIC [17] [µg/mL] | MIC [18] [µg/mL] | MIC [19] [µg/mL] | MIC [20] [µg/mL] | IC50 [21] [nM] | MIC [24] [µg/mL] | SMILES | further results
0.21 (≈ 0.455 µM) | 0.012 (≈ 0.026 µM) | 0.21 (≈ 0.455 µM) | 0.21 (≈ 0.455 µM) | 41 (≈ 88.9 µM) | 0.012 (≈ 0.026 µM) | 0.21 (≈ 0.455 µM) | 0.21 (≈ 0.455 µM) | 0.012 (≈ 0.026 µM) | 0.21 (≈ 0.455 µM) | 0.21 (≈ 0.455 µM) | 0.21 (≈ 0.455 µM) | 0.21 (≈ 0.455 µM) | 0.21 (≈ 0.455 µM) | 0.21 (≈ 0.455 µM) | 0.21 (≈ 0.455 µM) | 0.21 (≈ 0.455 µM) | 0.21 (≈ 0.455 µM) | 412 | 0.21 (≈ 0.455 µM) | CCCNC1CN(c2c(F)cc3c(=O)c(C(=O)O)cn(-c4nc(N)c(F)cc4F)c3c2C)C1 | Fa at 24 h [15]: > 90%; dose excreted at 24 h [16]: 91%; Papp at 5 h [22]: 1.1 ×10⁻⁶ cm/s; dose excreted at 24 h [23]: 17%; dose excreted at 24 h [25]: 74%
0.57 (≈ 1.2 µM) | 0.038 (≈ 0.0799 µM) | 0.57 (≈ 1.2 µM) | 0.57 (≈ 1.2 µM) | – | 0.038 (≈ 0.0799 µM) | 0.57 (≈ 1.2 µM) | 0.57 (≈ 1.2 µM) | 0.038 (≈ 0.0799 µM) | 0.57 (≈ 1.2 µM) | 0.57 (≈ 1.2 µM) | 0.57 (≈ 1.2 µM) | 0.57 (≈ 1.2 µM) | 0.57 (≈ 1.2 µM) | 0.57 (≈ 1.2 µM) | 0.57 (≈ 1.2 µM) | 0.57 (≈ 1.2 µM) | 0.57 (≈ 1.2 µM) | 694 | 0.57 (≈ 1.2 µM) | Cc1c(N2CC(NC(C)(C)C)C2)c(F)cc2c(=O)c(C(=O)O)cn(-c3nc(N)c(F)cc3F)c12 | –
0.061 (≈ 0.145 µM) | 0.004 (≈ 0.00954 µM) | 0.061 (≈ 0.145 µM) | 0.061 (≈ 0.145 µM) | 27 (≈ 64.4 µM) | 0.004 (≈ 0.00954 µM) | 0.061 (≈ 0.145 µM) | 0.061 (≈ 0.145 µM) | 0.004 (≈ 0.00954 µM) | 0.061 (≈ 0.145 µM) | 0.061 (≈ 0.145 µM) | 0.061 (≈ 0.145 µM) | 0.061 (≈ 0.145 µM) | 0.061 (≈ 0.145 µM) | 0.061 (≈ 0.145 µM) | 0.061 (≈ 0.145 µM) | 0.061 (≈ 0.145 µM) | 0.061 (≈ 0.145 µM) | 286 | 0.061 (≈ 0.145 µM) | Cc1c(N2CC(N)C2)c(F)cc2c(=O)c(C(=O)O)cn(-c3nc(N)c(F)cc3F)c12 | dose excreted at 24 h [26]: 41%; Fa at 24 h [15]: 9.6%; dose excreted at 24 h [16]: 8.2%; dose excreted at 24 h [27]: 85%; Papp at 5 h [22]: 0.12 ×10⁻⁶ cm/s; dose excreted at 24 h [23]: 4%; dose excreted at 24 h [28]: 44%; dose excreted at 24 h [25]: 4.2%
